pKi: −log10 of the molar value. Calls of active or inactive are those of the source. The rule behind the calls is not given here.
How the values were obtained:
[1] = target: Acetylcholinesterase (Homo sapiens) (UniProt P22303); assay: Inhibition of recombinant human AChE activity
Procedure, shortened: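 Ellman-type assay with recombinant human AChE (0.03 U) in 0.005% gelatin and buffered DTNB pH 8.0. Inhibitor in 50% aqueous acetonitrile, tested as 1:10 serial dilutions. Acetylthiocholine 3 × 10^-5 to 1.6 × 10^-4 M. Absorbance at 412 nm every 5 s over 1 min, 23 °C, generally triplicate and averaged. Lineweaver–Burk plots with and without inhibitor.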

Cholinesterase = Cholinesterase (Homo sapiens, UniProt P06276); assay: Inhibition of human plasma BuChE activity; type: cell-free
Cholinesterase, sequence (P06276 whole entry): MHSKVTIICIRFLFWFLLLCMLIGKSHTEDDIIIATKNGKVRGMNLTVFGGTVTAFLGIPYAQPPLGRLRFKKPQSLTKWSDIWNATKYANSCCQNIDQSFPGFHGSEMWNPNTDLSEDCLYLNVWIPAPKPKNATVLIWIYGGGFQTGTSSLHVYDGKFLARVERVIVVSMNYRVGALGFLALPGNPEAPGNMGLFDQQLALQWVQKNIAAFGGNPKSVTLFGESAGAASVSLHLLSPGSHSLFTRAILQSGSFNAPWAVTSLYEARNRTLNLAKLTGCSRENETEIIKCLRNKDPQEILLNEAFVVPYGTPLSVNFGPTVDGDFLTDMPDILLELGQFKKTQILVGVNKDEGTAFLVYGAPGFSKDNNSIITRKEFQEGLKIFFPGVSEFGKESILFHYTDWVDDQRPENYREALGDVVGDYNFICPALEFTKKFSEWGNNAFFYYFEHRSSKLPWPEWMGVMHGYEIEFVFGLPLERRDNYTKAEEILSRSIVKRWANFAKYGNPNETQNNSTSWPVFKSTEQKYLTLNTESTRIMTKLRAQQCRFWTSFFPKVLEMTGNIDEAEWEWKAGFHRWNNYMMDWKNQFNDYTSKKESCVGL
Procedure, shortened: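 Modified Ellman assay with purified human serum BuChE (0.05 U) in 0.005% gelatin, buffered DTNB pH 8.0. Inhibitor in 50% aqueous acetonitrile (1.67% v/v final), 1:10 serial dilutions. Butyrylthiocholine 3 × 10^-5 to 1.6 × 10^-4 M. A412 read every 5 s for 1 min at 23 °C, at least triplicate. Ki from slope replot of Lineweaver–Burk lines (no inhibitor, two inhibitor levels).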

Acetylcholinesterase (Homo sapiens), sequence (P22303 whole entry): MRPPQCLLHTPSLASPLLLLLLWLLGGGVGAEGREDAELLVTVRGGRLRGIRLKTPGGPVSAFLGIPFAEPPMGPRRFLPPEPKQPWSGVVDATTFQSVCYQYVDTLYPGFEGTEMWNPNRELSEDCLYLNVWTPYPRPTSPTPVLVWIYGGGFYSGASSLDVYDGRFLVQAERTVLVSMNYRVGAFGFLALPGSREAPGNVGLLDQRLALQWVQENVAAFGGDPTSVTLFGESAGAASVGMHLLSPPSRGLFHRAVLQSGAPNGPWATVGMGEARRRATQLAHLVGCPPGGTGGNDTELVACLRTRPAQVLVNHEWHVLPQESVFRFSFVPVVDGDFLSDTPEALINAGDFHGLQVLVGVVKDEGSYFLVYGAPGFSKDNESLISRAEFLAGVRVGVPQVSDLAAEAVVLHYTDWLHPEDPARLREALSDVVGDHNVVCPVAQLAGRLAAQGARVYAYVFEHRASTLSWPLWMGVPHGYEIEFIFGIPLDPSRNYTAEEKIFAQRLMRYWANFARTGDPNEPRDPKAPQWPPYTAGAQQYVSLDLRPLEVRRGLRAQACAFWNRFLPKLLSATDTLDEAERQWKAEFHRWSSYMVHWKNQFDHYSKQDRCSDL

SMILES | Activity [1] | pKi (Cholinesterase)
Cc1cccc(C(=O)N2c3ccccc3Sc3ccccc32)c1 | inactive | 5.72
O=C(c1ccc(-c2ccccc2)cc1)N1c2ccccc2Sc2ccccc21 | inactive | 
O=C(Cc1ccc(-c2ccccc2)cc1)N1c2ccccc2Sc2ccccc21 | inactive | 5.77
O=C(Cc1ccccc1)N1c2ccccc2Sc2ccccc21 | inactive | 6.21
O=C(Cc1ccc2ccccc2c1)N1c2ccccc2Sc2ccccc21 | inactive | 7.55
Cc1ccc(C(=O)N2c3ccccc3Sc3ccccc32)cc1 | inactive | 5.60
CCC(C(=O)N1c2ccccc2Sc2ccccc21)c1ccccc1 (stereo not drawn) | inactive | 6.40
O=C(c1ccccc1)N1c2ccccc2Sc2ccccc21 | inactive | 5.24
O=C(c1ccc2ccccc2c1)N1c2ccccc2Sc2ccccc21 | inactive | 6.33
CC(C(=O)N1c2ccccc2Sc2ccccc21)c1ccccc1 (stereo not drawn) | inactive | 6.25
O=C(CCc1ccccc1)N1c2ccccc2Sc2ccccc21 | inactive | 5.21
O=C(c1ccc(Br)cc1)N1c2ccccc2Sc2ccccc21 | inactive | 5.89
O=C(c1cccc(Br)c1)N1c2ccccc2Sc2ccccc21 | inactive | 6.22
O=C(C(=O)N1c2ccccc2Sc2ccccc21)N1c2ccccc2Sc2ccccc21 | inactive | 6.66
O=C(c1cccc2ccccc12)N1c2ccccc2Sc2ccccc21 | inactive | 7.06
CC(=O)Oc1ccc(C(=O)N2c3ccccc3Sc3ccccc32)cc1 | inactive | 4.64
COc1ccc(C(=O)N2c3ccccc3Sc3ccccc32)cc1 | inactive | 5.82
O=C(c1c2ccccc2cc2ccccc12)N1c2ccccc2Sc2ccccc21 | inactive | 8.46
O=C(Cc1cccc2ccccc12)N1c2ccccc2Sc2ccccc21 | inactive | 7.05
O=C(/C=C/c1ccccc1)N1c2ccccc2Sc2ccccc21 | inactive | 5.57
O=C(CCCc1ccccc1)N1c2ccccc2Sc2ccccc21 | inactive | 6.66
CC(CC(=O)N1c2ccccc2Sc2ccccc21)c1ccccc1 (stereo not drawn) | inactive | 5.77
CC(C)(C)c1ccc(C(=O)N2c3ccccc3Sc3ccccc32)cc1 | inactive | 
Cc1ccccc1C(=O)N1c2ccccc2Sc2ccccc21 | inactive | 5.51
O=C(c1ccc([N+](=O)[O-])cc1)N1c2ccccc2Sc2ccccc21 | inactive | 6.09
